Measurements from ChEMBL document CHEMBL4373712, “Bioactivatable Pseudotripeptidization of Cyclic Dipeptides To Increase the Affinity toward Oligopeptide Transporter 1 for Enhanced Oral Absorption: An Application to Cyclo(l-Hyp-l-Ser) (JBP485)” (J Med Chem, 2019).

Key:
[1] = Half life in pH 1.2 simulated gastric fluid at 5 mM by HPLC analysis; assay type: ADME
Summary of the method: (§1)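 Compound at 5 mM in 0.1 M HCl, pH 4.5 acetate buffer, pH 5.8/6.8/7.2 phosphate buffers, SGF (pH 1.2) and SIF (pH 6.8), prepared per Chinese Pharmacopoeia. Samples taken at 0-20 h and analyzed by HPLC-UV. k = 2.303×slope of log C versus time; t1/2 = 0.693/k.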

[2] = Tmax in Sprague-Dawley rat assessed as JBP485 level at 12 mg/kg equiv of JBP485 administered orally by UPLC-MS/MS analysis; assay type: ADME, organism-based; details: in vivo, po
Summary of the method: (§2)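 Fasted male SD rats (200–250 g), oral 12 mg/kg (prodrugs calculated as JBP485). Jugular blood 0.083–10 h, centrifuged, plasma JBP485 by UPLC-MS/MS; n=6.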

[3] = Half life in pH 7.2 phosphate buffer at 5 mM by HPLC analysis; assay type: physicochemical; summary of the method: as §1
[4] = Half life in 0.1 M HCl at 5 mM by HPLC analysis; assay type: physicochemical; summary of the method: as §1
[5] = Half life in pH 4.5 acetate buffer at 5 mM by HPLC analysis; assay type: physicochemical; summary of the method: as §1
[6] = Half life in pH 5.8 phosphate buffer at 5 mM by HPLC analysis; assay type: physicochemical; summary of the method: as §1
[7] = Cmax in Sprague-Dawley rat assessed as JBP485 level at 12 mg/kg equiv of JBP485 administered orally by UPLC-MS/MS analysis; assay type: ADME, organism-based; parameters: dose 12 mg/kg, route oral; details: in vivo, po
Summary of the method: (§3)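 Male SD rats, 200-250 g, fasted 12 h with water, n=6. Oral dose of 12 mg/kg as JBP485 equivalent; dose-effect arms at 12 and 100 mg/kg. JBP485 given iv at 6 mg/kg as the reference. Jugular blood taken at 0.083-10 h. Plasma JBP485 by UPLC-MS/MS. Absolute F = (AUCpo×Div)/(AUCiv×Dpo)×100%, using AUC0-t.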

[8] = Ratio of half-life in pH 7.2 phosphate buffer to half-life in Sprague-Dawley rat plasma; assay type: ADME
[9] = Half life in Sprague-Dawley rat plasma at 5 mM by HPLC analysis; assay type: ADME, cell-free
Summary of the method: (§4)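 Jejunum and liver homogenates from male SD rats in pH 7.4 PBS, adjusted to 200 µg/mL protein, and rat plasma. Each incubated with compound at 5 mM at 37 °C.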

[10] = Half life in Sprague-Dawley rat liver homogenates at 5 mM by HPLC analysis; assay type: ADME, tissue-based; summary of the method: as §4
[11] = Half life in pH 6.8 simulated intestinal fluid at 5 mM by HPLC analysis; assay type: ADME; summary of the method: as §1
[12] = AUC (0 to t) in Sprague-Dawley rat assessed as JBP485 level at 12 mg/kg equiv of JBP485 administered orally by UPLC-MS/MS analysis; assay type: ADME, organism-based; details: in vivo, po; summary of the method: as §3
[13] = Ratio of half-life in pH 7.2 phosphate buffer to half-life in Sprague-Dawley rat intestinal homogenates; assay type: ADME, tissue-based; details: tissue homogenate
[14] = Apparent permeability across human Caco2 cells at 0.5 mM measured after 5 to 60 mins by UPLC-MS/MS analysis; assay type: ADME, cell-based; details: caco-2, 500 µM
Summary of the method: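 Caco-2 cells grown on 0.4 µm transwell inserts; monolayers used only with TEER >300 Ω/cm². Compound at 0.5 mM in apical pH 6.0 HBSS, basolateral pH 7.4 HBSS, 37 °C. Basolateral samples taken at 5, 15, 30, 45 and 60 min. Quantified by UPLC-MS/MS; Papp from steady-state flux, area and initial donor concentration. Three repeats.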

[15] = Half life in Sprague-Dawley rat intestinal homogenates at 5 mM by HPLC analysis; assay type: ADME, tissue-based, Intestine; summary of the method: as §4
[16] = Terminal half-life in Sprague-Dawley rat assessed as JBP485 level at 12 mg/kg equiv of JBP485 administered orally by UPLC-MS/MS analysis; assay type: ADME, organism-based; details: in vivo, po; summary of the method: as §2
[17] = Oral bioavailability in Sprague-Dawley rat assessed as JBP485 level at 12 mg/kg equiv of JBP485 by UPLC-MS/MS analysis; assay type: ADME, organism-based; details: in vivo; summary of the method: as §3
[18] = Ratio of half-life in pH 7.2 phosphate buffer to half-life in Sprague-Dawley rat liver homogenates; assay type: ADME, tissue-based; details: tissue homogenate
[19] = Half life in pH 6.8 phosphate buffer at 5 mM by HPLC analysis; assay type: physicochemical; summary of the method: as §1
[20] = substrate: O=C1N[C@@H](CO)C(=O)N2C[C@H](O)C[C@@H]12; test: (§5) Substrate activity at PEPT1 in human Caco2 cells assessed as Km measured after 10 mins by Eadie-Hofstee plot analysis; assay type: ADME, cell-based
Summary of the method: (§6)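 Caco-2 uptake at 0.2–5 mM compound for 10 min at 37 °C, cells washed ice-cold and lysed, drug quantified by UPLC-MS/MS and normalised to protein. Km from Eadie–Hofstee plot; n=3.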

[21] = substrate: O=C(O)[C@H](CO)NC(=O)[C@@H]1C[C@@H](O)CN1; test: as §5; assay type: ADME, cell-based; summary of the method: as §6
[22] = substrate: [H][C@@]12C[C@@H](O)CN1C(=O)[C@H](COC(=O)[C@@H](N)C(C)C)NC2=O; test: as §5; assay type: ADME, cell-based; summary of the method: as §6

Row | Molecule | half-life at 5000 µM [1] [h] | Tmax [2] [h] | half-life at 5000 µM [3] [h] | half-life at 5000 µM [4] [h] | half-life at 5000 µM [5] [h] | half-life at 5000 µM [6] [h] | Cmax [7] [µM] | Ratio [8] | half-life at 5000 µM [9] [h] | half-life at 5000 µM [10] [h] | half-life at 5000 µM [11] [h] | AUCt [12] [nM/ml.hr] | Ratio [13] | Papp [14] | half-life at 5000 µM [15] [h] | beta t1/2 [16] [h] | F [17] [%] | Ratio [18] | half-life at 5000 µM [19] [h] | further results
1 | CCC(C)[C@H](N)C(=O)OC[C@@H]1NC(=O)[C@@H]2C[C@@H](O)CN2C1=O (some centres not stated) | > 20 | 0.9 | 9.6 | > 20 | > 20 | > 20 | 41.8 | 3 to 35 | 4 | 4.8 | 10.9 | 122.65 | 3 to 35 | Permeable | 0.8 | 0.9 | 31.6 | 3 to 35 | 11.6 | –
2 | N[C@@H](Cc1ccccc1)C(=O)OC[C@@H]1NC(=O)[C@@H]2C[C@@H](O)CN2C1=O | > 20 | 1 | 2.3 | > 20 | > 20 | 8.2 | 10.7 | 3 to 35 | 0.29 | 0.16 | 2.8 | 33.9 | 3 to 35 | – | < 0.083 | 2.38 | 8.7 | 3 to 35 | 2.6 | –
3 | Solute carrier family 15 member 1 (Homo sapiens) (protein) MGMSKSHSFFGYPLSIFFIVVNEFCERFSYYGMRAILILYFTNFISWDDNLSTAIYHTFVALCYLTPILGALIADSWLGKFKTIVSLSIVYTIGQAVTSVSSINDLTDHNHDGTPDSLPVHVVLSLIGLALIALGTGGIKPCVSAFGGDQFEEGQEKQRNRFFSIFYLAINAGSLLSTIITPMLRVQQCGIHSKQACYPLAFGVPAALMAVALIVFVLGSGMYKKFKPQGNIMGKVAKCIGFAIKNRFRHRSKAFPKREHWLDWAKEKYDERLISQIKMVTRVMFLYIPLPMFWALFDQQGSRWTLQATTMSGKIGALEIQPDQMQTVNAILIVIMVPIFDAVLYPLIAKCGFNFTSLKKMAVGMVLASMAFVVAAIVQVEIDKTLPVFPKGNEVQIKVLNIGNNTMNISLPGEMVTLGPMSQTNAFMTFDVNKLTRINISSPGSPVTAVTDDFKQGQRHTLLVWAPNHYQVVKDGLNQKPEKGENGIRFVNTFNELITITMSGKVYANISSYNASTYQFFPSGIKGFTISSTEIPPQCQPNFNTFYLEFGSAYTYIVQRKNDSCPEVKVFEDISANTVNMALQIPQYFLLTCGEVVFSVTGLEFSYSQAPSNMKSVLQAGWLLTVAVGNIIVLIVAGAGQFSKQWAEYILFAALLLVVCVIFAIMARFYTYINPAEIEAQFDEDEKKNRLEKSNPYFMSGANSQKQM | – | – | – | – | – | – | – | – | – | – | – | – | – | – | – | – | – | – | – | Km [20]: 2530 µM; Km [21]: 650 µM; Km [22]: 860 µM

Now from value to molecule, other results behind:

Row | half-life at 5000 µM [1] [h] | Tmax [2] [h] | half-life at 5000 µM [3] [h] | half-life at 5000 µM [4] [h] | half-life at 5000 µM [5] [h] | half-life at 5000 µM [6] [h] | Cmax [7] [µM] | Ratio [8] | half-life at 5000 µM [9] [h] | half-life at 5000 µM [10] [h] | half-life at 5000 µM [11] [h] | AUCt [12] [nM/ml.hr] | Ratio [13] | Papp [14] | half-life at 5000 µM [15] [h] | beta t1/2 [16] [h] | F [17] [%] | Ratio [18] | half-life at 5000 µM [19] [h] | Molecule | further results
4 | > 20 | 0.41 | 11.6 | > 20 | > 20 | > 20 | 98.3 | 3 to 35 | 6.1 | 2.1 | 11.1 | 139.78 | 3 to 35 | Permeable | 0.9 | 2.51 | 36 | 3 to 35 | 11.4 | CC(C)[C@H](N)C(=O)O[C@@H]1C[C@H]2C(=O)N[C@@H](CO)C(=O)N2C1 | –
5 | > 20 | 1.3 | 1.9 | > 20 | > 20 | 14.7 | 8.95 | 3 to 35 | 0.32 | 0.16 | 2.4 | 28.75 | 3 to 35 | – | < 0.083 | 2.23 | 7.4 | 3 to 35 | 2.6 | CC(C)C[C@H](N)C(=O)OC[C@@H]1NC(=O)[C@@H]2C[C@@H](O)CN2C1=O | –
